The record followed here is ChEMBL document CHEMBL1772950, “Solid phase synthesis and biological activity of tuftsin conjugates” (J Med Chem, 2011).

Calls of active or inactive are those of the source. The rule behind the calls is not given here. Residues, ends and D or L forms follow the SMILES beside them. *: point of attachment. Acridin9yl(1-NO2,4-Me) = Cc1ccc([N+](=O)[O-])c2c(*)c3ccccc3nc12; X1 = O=C(c1ccc([N+](=O)[O-])c2c(=O)c3ccccc3[nH]c12)*; Acridone(4-CO) = O=C(c1cccc2c(=O)c3ccccc3[nH]c12)*; X2 = O=[N+]([O-])c1cccc2nc3ccccc3c(*)c12; Ahx = NCCCCCC(=O)O; GABA = NCCCC(=O)O; βAla = NCCC(=O)O Some results are limits rather than exact numbers.

Assay [1] has as its system HL-60. Briefly: Cell cycle arrest in human HL60 cells assessed as accumulation at M phase after 72 hrs by flow cytometry. It counts as functional, cell-based. A general note: A flow cytometer gives signals particle by particle.
Assay [2] concerns the target DNA topoisomerase II alpha (Homo sapiens) (UniProt P11388). Briefly: Inhibition of human topoisomerase II mediated DNA relaxation at 1 to 100 uM.
The test system of assay [3] is HL-60. Briefly: Cell cycle arrest in human HL60 cells assessed as accumulation at early S phase after 72 hrs by flow cytometry. It counts as functional, cell-based.
For assay [4], the system named is HL-60. The assay is described as follows: Cell cycle arrest in human HL60 cells assessed as accumulation at S phase after 24 hrs by flow cytometry. It counts as functional, cell-based.
Assay [5] deals with HL-60. The assay is described as follows: Induction apoptosis in human HL60 cells assessed as change in nuclear morphology at 25 uM after 24 to 72 hrs by fluorescence microscopy. It counts as functional, cell-based.
In assay [6] the test system is A549. Briefly: Cell cycle arrest in human A549 cells assessed as accumulation at G2 phase after 72 hrs by flow cytometry. It counts as functional, cell-based.
Assay [7] relates to A549. The assay is described as follows: Cell cycle arrest in human A549 cells assessed as accumulation at G2 phase after 24 hrs by flow cytometry. It counts as functional, cell-based.
Assay [8] concerns HL-60. The assay is described as follows: Cell cycle arrest in human HL60 cells assessed as accumulation at M phase after 24 hrs by flow cytometry. It counts as functional, cell-based.
For assay [9], the system named is A549. Briefly: Cell cycle arrest in human A549 cells assessed as accumulation at M phase after 24 hrs by flow cytometry. It counts as functional, cell-based.
The subject of assay [10] is A549. Briefly: Cell cycle arrest in human A549 cells assessed as accumulation at M phase after 72 hrs by flow cytometry. It counts as functional, cell-based.
The test system of assay [11] is HL-60. Briefly: Cell cycle arrest in human HL60 cells assessed as accumulation at G2 phase after 72 hrs by flow cytometry. It counts as functional, cell-based.
Assay [12] deals with A549. Briefly: Cell cycle arrest in human A549 cells assessed as accumulation at S phase after 24 hrs by flow cytometry. It counts as functional, cell-based.
Assay [13] has as its system A549. The assay is described as follows: Anticancer activity against human A549 cells assessed as cell viability by MTT assay. It counts as functional, cell-based. In outline:
(§1)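 Cells kept in RPMI 1640 with 10% FBS, 2 mM L-glutamine, penicillin/streptomycin, 37 °C, 5% CO2. Exponentially growing cells exposed continuously to a range of concentrations (10 mM DMSO stocks) for three to four generation times. MTT added for 4 h at 37 °C; formazan read on plate reader. IC50 taken from survival–dose curves versus untreated controls. At least two independent experiments, each in duplicate.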

The subject of assay [14] is A549. Briefly: Cell cycle arrest in human A549 cells assessed as accumulation at early S phase after 72 hrs by flow cytometry. It counts as functional, cell-based.
For assay [15], the system named is HL-60. Briefly: Cell cycle arrest in human HL60 cells assessed as accumulation at G2 phase after 24 hrs by flow cytometry. It counts as functional, cell-based.
For assay [16], the system named is HL-60. Briefly: Anticancer activity against human HL60 cells assessed as cell viability by MTT assay. It counts as functional, cell-based. In outline: as §1
(Tetrazolium assays rely on reduction of a dye to a coloured formazan, in cell work by metabolically active cells.)

The target of assay [17] is T1, DNA topoisomerase 1 (Homo sapiens) (UniProt P11387).
T1 sequence (whole entry): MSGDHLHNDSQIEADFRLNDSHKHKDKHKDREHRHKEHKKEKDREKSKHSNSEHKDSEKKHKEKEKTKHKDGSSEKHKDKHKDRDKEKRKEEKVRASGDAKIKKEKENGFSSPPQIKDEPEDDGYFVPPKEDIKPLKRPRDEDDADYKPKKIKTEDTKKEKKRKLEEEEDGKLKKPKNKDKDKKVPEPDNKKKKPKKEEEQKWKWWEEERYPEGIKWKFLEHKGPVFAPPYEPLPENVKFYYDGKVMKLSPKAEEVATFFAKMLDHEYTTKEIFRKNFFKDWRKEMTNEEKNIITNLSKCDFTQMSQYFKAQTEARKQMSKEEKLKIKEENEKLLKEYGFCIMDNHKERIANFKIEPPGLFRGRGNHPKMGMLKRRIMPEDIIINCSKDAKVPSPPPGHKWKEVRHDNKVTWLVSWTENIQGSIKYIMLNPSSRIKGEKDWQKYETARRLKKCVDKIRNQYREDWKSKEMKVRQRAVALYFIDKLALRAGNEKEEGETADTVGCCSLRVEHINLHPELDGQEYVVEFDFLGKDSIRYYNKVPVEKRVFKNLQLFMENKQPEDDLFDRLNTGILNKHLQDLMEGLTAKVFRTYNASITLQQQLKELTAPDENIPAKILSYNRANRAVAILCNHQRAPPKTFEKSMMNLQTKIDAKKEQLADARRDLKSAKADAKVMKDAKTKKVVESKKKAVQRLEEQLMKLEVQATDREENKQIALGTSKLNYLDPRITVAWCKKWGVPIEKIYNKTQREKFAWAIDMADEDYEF
Briefly: Inhibition of human topoisomerase I mediated DNA relaxation at 1 to 100 uM. In short, it runs like this: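 Relaxation of 200 ng supercoiled pBR322 DNA by purified human topoisomerase I, in 10 mM Tris-HCl pH 7.5, 7.5 mM MgCl2, 60 mM KCl. Run 30 min at 37 °C, stopped with SDS/EDTA loading buffer. Products resolved on 1.2% agarose in TBE at 0.5 V/cm for 18 h, stained with ethidium bromide, imaged under UV.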

Sequence of DNA topoisomerase II alpha (Homo sapiens) (P11388 whole entry, looked up): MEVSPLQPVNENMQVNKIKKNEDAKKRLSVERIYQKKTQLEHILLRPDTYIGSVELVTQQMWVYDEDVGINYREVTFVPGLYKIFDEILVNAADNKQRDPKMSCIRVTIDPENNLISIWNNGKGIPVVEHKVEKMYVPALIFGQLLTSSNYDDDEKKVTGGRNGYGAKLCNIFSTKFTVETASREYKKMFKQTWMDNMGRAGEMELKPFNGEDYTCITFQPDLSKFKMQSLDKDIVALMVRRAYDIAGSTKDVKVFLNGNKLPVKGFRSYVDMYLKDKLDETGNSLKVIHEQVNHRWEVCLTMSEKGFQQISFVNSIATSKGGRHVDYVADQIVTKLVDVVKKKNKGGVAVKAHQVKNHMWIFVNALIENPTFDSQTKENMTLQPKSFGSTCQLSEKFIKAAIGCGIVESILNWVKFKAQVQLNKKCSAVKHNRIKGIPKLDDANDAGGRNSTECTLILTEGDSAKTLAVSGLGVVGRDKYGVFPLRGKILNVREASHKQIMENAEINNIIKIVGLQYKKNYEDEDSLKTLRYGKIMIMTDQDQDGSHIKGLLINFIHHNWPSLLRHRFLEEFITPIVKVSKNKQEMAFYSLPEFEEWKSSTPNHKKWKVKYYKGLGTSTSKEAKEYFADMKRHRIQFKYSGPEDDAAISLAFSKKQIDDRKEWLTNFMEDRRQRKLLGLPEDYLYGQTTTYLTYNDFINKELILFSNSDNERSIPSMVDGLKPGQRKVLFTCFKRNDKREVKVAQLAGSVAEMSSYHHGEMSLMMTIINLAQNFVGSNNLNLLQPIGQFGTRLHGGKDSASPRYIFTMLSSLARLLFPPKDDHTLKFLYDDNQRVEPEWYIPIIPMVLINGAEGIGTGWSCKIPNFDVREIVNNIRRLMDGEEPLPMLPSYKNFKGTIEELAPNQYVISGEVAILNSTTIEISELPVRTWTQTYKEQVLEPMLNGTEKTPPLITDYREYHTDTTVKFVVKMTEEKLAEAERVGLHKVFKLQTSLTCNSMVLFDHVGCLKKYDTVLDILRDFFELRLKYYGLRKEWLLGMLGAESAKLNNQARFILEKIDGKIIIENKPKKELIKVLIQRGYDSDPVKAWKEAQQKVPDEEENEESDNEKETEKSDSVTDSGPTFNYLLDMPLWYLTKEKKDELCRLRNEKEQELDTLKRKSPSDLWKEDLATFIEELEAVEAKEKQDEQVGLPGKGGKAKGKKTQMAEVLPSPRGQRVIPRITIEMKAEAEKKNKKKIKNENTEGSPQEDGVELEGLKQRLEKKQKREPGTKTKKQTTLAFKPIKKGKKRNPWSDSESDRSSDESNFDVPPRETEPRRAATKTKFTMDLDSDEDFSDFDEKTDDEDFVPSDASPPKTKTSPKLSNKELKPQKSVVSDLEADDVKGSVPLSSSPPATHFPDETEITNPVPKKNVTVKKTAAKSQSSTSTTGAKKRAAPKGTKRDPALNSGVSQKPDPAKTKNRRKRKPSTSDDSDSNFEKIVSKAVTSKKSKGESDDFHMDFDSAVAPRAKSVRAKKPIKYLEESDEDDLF

On to `Cc1ccc([N+](=O)[O-])c2c(NCCCC(=O)N[C@H](C(=O)N[C@@H](CCCCNC(=O)CN)C(=O)N3CCC[C@H]3C(=O)N[C@@H](CCCNC(=N)N)C(=O)O)[C@@H](C)O)c3ccccc3nc12` ({Acridin9yl(1-NO2,4-Me)-GABA}-TK(Gly)PR-OH), for which the result in [1], in [3], in assay [4], in assay [6], in assay [7] and in assay [8] was Active. For the same compound, the outcome in [9], in assay [10], in [11], in [12], in assay [14] and in assay [15] was Active. The inhibition result in assay [2] was “inactive”. For the same compound, the result in assay [5] was inactive. For the same compound, the values for the 50% inhibitory concentration (IC50) in assay [13] and in assay [16] were 3 µM and 17.2 µM, respectively.

In the case of `O=C(O)CCNc1c2ccccc2nc2cccc([N+](=O)[O-])c12`, the values for the IC50 in assay [13] and in assay [16] were 6 µM and 18.9 µM, respectively.

Take `C[C@@H](O)[C@H](NC(=O)c1cccc2c(=O)c3ccccc3[nH]c12)C(=O)N[C@@H](CCCCNC(=O)CN)C(=O)N1CCC[C@H]1C(=O)N[C@@H](CCCNC(=N)N)C(=O)O` ({Acridone(4-CO)}-TK(Gly)PR-OH): the IC50 in assay [13] and in [16] was > 100 µM throughout.

For `C[C@@H](O)[C@H](NC(=O)[C@H](CCCCNC(=O)CN)NC(=O)[C@@H]1CCCN1C(=O)[C@H](CCCNC(=N)N)NC(=O)CCNc1c2ccccc2nc2cccc([N+](=O)[O-])c12)C(=O)O` ({X2-βAla}-RPK(Gly)T-OH), the figures for the concentration for half-maximal inhibition (IC50) in [13] and in [16] were 33.9 µM and 71.5 µM, respectively.

With `CC[C@H](C)[C@H](N)C(=O)NCCCC[C@H](NC(=O)[C@@H]1CCCN1C(=O)[C@H](CCCNC(=N)N)NC(=O)c1ccc([N+](=O)[O-])c2c(=O)c3ccccc3[nH]c12)C(=O)N[C@H](C(=O)O)[C@@H](C)O` (X1-RPK(Ile)T-OH), the results for the IC50 in assay [13] and in assay [16] were 38.9 µM and > 100 µM, respectively.

For `CC[C@H](C)[C@H](N)C(=O)NCCCC[C@H](NC(=O)[C@@H]1CCCN1C(=O)[C@H](CCCNC(=N)N)NC(=O)c1cccc2c(=O)c3ccccc3[nH]c12)C(=O)N[C@H](C(=O)O)[C@@H](C)O` ({Acridone(4-CO)}-RPK(Ile)T-OH), the 50% inhibitory concentration (IC50) in [13] and in assay [16] was > 100 µM in each case.

As for `CC(C)[C@H](N)C(=O)NCCCC[C@H](NC(=O)[C@@H]1CCCN1C(=O)[C@H](CCCNC(=N)N)Nc1ccc(O)c2c1C(=O)c1ccccc1C2=O)C(=O)N[C@H](C(=O)O)[C@@H](C)O`, in assay [13], the IC50 (in general, the concentration that gives 50% inhibition) worked out at 41.5 µM.

Regarding `Cc1ccc([N+](=O)[O-])c2c(NCCC(=O)N[C@H](C(=O)N[C@@H](CCCCNC(=O)CN)C(=O)N3CCC[C@H]3C(=O)N[C@@H](CCCNC(=N)N)C(=O)O)[C@@H](C)O)c3ccccc3nc12` ({Acridin9yl(1-NO2,4-Me)-βAla}-TK(Gly)PR-OH), the IC50 stood at 76.5 µM in [13] and 55.5 µM in assay [16].

For the compound `C[C@@H](O)[C@H](NC(=O)[C@H](CCCCN)NC(=O)[C@@H]1CCCN1C(=O)[C@H](CCCNC(=N)N)Nc1ccc(O)c2c1C(=O)c1ccccc1C2=O)C(=O)O`, the IC50 in assay [13] and in [16] was > 100 µM in each case.

Take `Cc1ccc([N+](=O)[O-])c2c(NCCCCCC(=O)N[C@@H](CCCNC(=N)N)C(=O)N3CCC[C@H]3C(=O)N[C@@H](CCCCN)C(=O)N[C@H](C(=O)O)[C@@H](C)O)c3ccccc3nc12` ({Acridin9yl(1-NO2,4-Me)-Ahx}-RPKT-OH): the IC50 was found to be 25.6 µM in assay [13] and 22.1 µM in [16].

With `C[C@H](N)C(=O)NCCCC[C@H](NC(=O)[C@@H]1CCCN1C(=O)[C@H](CCCNC(=N)N)Nc1ccc(O)c2c1C(=O)c1ccccc1C2=O)C(=O)N[C@H](C(=O)O)[C@@H](C)O`, the IC50 in assay [13] and in assay [16] was > 100 µM throughout.

`C[C@@H](O)[C@H](Nc1ccc(O)c2c1C(=O)c1ccccc1C2=O)C(=O)N[C@@H](CCCCN)C(=O)N1CCC[C@H]1C(=O)N[C@@H](CCCNC(=N)N)C(=O)O`: the half-inhibitory concentration (IC50) is 14.2 µM in assay [13] and 32.4 µM in assay [16]. In assay [17], the inhibition result was “Active”.

As to `Cc1ccc([N+](=O)[O-])c2c(NCCCCCC(=O)N[C@H](C(=O)N[C@@H](CCCCN)C(=O)N3CCC[C@H]3C(=O)N[C@@H](CCCNC(=N)N)C(=O)O)[C@@H](C)O)c3ccccc3nc12` ({Acridin9yl(1-NO2,4-Me)-Ahx}-TKPR-OH), the IC50 in assay [13] was found to be 15 µM; in [16], 13.2 µM.

Consider `CC[C@H](C)[C@H](N)C(=O)NCCCC[C@H](NC(=O)[C@@H]1CCCN1C(=O)[C@H](CCCNC(=N)N)NC(=O)CCCCCNc1c2ccccc2nc2c(C)ccc([N+](=O)[O-])c12)C(=O)N[C@H](C(=O)O)[C@@H](C)O` ({Acridin9yl(1-NO2,4-Me)-Ahx}-RPK(Ile)T-OH), for which the IC50 amounted to 47.3 µM in assay [13] and 23.2 µM in assay [16].

With `Cc1ccc([N+](=O)[O-])c2c(NCCCC(=O)O)c3ccccc3nc12`, the result in assay [1], in [3], in assay [4], in assay [5], in [6] and in assay [7] was Active. Further, the outcome in assay [8], in [9], in assay [10], in assay [11], in assay [12] and in assay [14] was Active. Moreover, the result in [15] was Active. Besides, in assay [2], the inhibition result is “inactive”. The values for the IC50 in assay [13] and in [16] were 17.6 µM and 15.5 µM, respectively.

For the compound `Cc1ccc([N+](=O)[O-])c2c(NCCCCCC(=O)O)c3ccccc3nc12`, the results for the IC50 in assay [13] and in assay [16] were 18.7 µM and 17.5 µM, respectively.

Consider `C[C@@H](O)[C@H](NC(=O)[C@H](CCCCNC(=O)CN)NC(=O)[C@@H]1CCCN1C(=O)[C@H](CCCNC(=N)N)NC(=O)c1cccc2c(=O)c3ccccc3[nH]c12)C(=O)O` ({Acridone(4-CO)}-RPK(Gly)T-OH), for which the IC50 in assay [13] and in [16] was > 100 µM throughout.

In the case of `O=C(O)c1ccc([N+](=O)[O-])c2c(=O)c3ccccc3[nH]c12`, the IC50 in assay [13] and in assay [16] was > 100 µM in each case.

Take `O=C1CCC(=O)c2c1c(O)c1ccccc1c2O`: the IC50 in [13] and in assay [16] was 15.8 µM in each case. Besides, the inhibition entry in [17] was “Active”.

In the case of `CC[C@H](C)[C@H](N)C(=O)NCCCC[C@H](NC(=O)[C@@H](NC(=O)CCCCCNc1c2ccccc2nc2c(C)ccc([N+](=O)[O-])c12)[C@@H](C)O)C(=O)N1CCC[C@H]1C(=O)N[C@@H](CCCNC(=N)N)C(=O)O` ({Acridin9yl(1-NO2,4-Me)-Ahx}-TK(Ile)PR-OH), the IC50 in assay [13] worked out at 8.7 µM; in assay [16], 11.3 µM.

As to `CC[C@H](C)[C@H](N)C(=O)NCCCC[C@H](NC(=O)[C@@H](NC(=O)c1ccc([N+](=O)[O-])c2c(=O)c3ccccc3[nH]c12)[C@@H](C)O)C(=O)N1CCC[C@H]1C(=O)N[C@@H](CCCNC(=N)N)C(=O)O` (X1-TK(Ile)PR-OH), the IC50 in assay [13] and in assay [16] was > 100 µM throughout.
